What was measured:
Settings in all cases: stereoisomer not certain
OR1N1 (Homo sapiens) = target: T1, OR1N1 (Homo sapiens) (UniProt Q8NGS0)
T1 sequence (whole entry): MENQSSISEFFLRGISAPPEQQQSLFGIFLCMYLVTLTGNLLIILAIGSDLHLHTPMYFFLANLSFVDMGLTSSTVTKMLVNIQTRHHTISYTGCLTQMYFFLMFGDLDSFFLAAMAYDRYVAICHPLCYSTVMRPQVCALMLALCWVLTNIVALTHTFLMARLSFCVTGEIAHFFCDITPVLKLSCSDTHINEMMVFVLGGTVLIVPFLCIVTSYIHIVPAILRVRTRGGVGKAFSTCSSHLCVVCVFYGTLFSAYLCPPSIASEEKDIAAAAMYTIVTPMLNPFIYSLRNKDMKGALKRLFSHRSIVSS
Method in brief: (§1)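 Each receptor–molecule pair is labelled responsive or non-responsive (inactive) according to whether the original authors judged the measured signal statistically different from baseline. The data were taken from the main text and supplementary material of published papers and checked for typos and inconsistencies. Assay methods differed by source, with transient luciferase assays in mammalian cell lines being common.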

OR1N2 = tested on: OR1N2
Method in brief: as §1

OR1P1 (Homo sapiens) = OR1P1 (Homo sapiens) (UniProt Q8NH06)
Method in brief: as §1

OR1Q1 (Homo sapiens) = OR1Q1 (Homo sapiens) (UniProt Q15612)
Method in brief: as §1

OR1S1 (Homo sapiens) = OR1S1 (Homo sapiens) (UniProt Q8NH92)
Method in brief: as §1

OR1S2 (Homo sapiens) = OR1S2 (Homo sapiens) (UniProt Q8NGQ3)
Method in brief: as §1

OR1N2 W37R = tested on: OR1N2 W37R
Method in brief: as §1

OR1Q1 = tested on: OR1Q1
Method in brief: as §1

OR1S2 E17G = tested on: OR1S2 E17G
Method in brief: as §1

OR1S2 V225T G240R = tested on: OR1S2 V225T G240R
Method in brief: as §1

Measured: odorant receptor agonist call;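 note: active if original authors judged signal statistically different from baseline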

Chain of OR1S1 (Homo sapiens) (Q8NH92 whole entry): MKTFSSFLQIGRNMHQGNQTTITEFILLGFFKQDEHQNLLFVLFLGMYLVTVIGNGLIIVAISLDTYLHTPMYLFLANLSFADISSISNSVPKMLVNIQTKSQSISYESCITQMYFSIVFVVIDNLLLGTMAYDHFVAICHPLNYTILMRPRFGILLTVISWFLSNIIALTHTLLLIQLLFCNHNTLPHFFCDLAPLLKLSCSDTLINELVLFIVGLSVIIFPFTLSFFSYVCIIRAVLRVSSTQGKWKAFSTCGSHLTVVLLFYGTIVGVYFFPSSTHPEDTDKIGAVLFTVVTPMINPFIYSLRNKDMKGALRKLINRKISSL
Chain of OR1N2 (as listed by the source): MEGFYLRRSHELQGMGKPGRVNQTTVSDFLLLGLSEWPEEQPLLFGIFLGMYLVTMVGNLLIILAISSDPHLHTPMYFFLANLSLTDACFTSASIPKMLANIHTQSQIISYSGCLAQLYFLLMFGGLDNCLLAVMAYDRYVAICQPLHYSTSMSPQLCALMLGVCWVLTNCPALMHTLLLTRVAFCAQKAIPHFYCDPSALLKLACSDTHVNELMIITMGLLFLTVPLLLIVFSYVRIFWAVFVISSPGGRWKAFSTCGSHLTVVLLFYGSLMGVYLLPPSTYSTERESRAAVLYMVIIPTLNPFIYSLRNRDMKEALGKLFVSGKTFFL
Chain of OR1Q1 (Homo sapiens) (Q15612 whole entry): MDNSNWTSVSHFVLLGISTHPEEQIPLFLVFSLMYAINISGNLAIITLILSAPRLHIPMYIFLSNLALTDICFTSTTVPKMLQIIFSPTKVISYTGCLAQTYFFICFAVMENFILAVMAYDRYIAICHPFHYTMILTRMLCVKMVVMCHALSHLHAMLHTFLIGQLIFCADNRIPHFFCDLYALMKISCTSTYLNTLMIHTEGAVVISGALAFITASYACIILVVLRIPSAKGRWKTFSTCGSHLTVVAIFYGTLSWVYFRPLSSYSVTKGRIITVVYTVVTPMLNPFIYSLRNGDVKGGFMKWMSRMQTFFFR
Chain of OR1S2 (Homo sapiens) (Q8NGQ3 whole entry): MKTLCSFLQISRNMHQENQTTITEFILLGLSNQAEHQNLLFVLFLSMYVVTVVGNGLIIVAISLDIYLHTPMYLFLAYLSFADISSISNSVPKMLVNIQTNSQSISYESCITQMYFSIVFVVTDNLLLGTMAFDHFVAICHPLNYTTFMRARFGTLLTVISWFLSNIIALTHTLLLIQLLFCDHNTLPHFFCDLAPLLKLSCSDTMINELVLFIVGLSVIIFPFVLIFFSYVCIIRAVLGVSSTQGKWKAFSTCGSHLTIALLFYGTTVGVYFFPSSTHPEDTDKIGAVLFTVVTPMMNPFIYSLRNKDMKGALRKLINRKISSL
Chain of OR1Q1 (as listed by the source): as the sequence (Q15612 whole entry) above, with Q24R, I163M counted along it
Chain of OR1P1 (Homo sapiens) (Q8NH06 whole entry K185A): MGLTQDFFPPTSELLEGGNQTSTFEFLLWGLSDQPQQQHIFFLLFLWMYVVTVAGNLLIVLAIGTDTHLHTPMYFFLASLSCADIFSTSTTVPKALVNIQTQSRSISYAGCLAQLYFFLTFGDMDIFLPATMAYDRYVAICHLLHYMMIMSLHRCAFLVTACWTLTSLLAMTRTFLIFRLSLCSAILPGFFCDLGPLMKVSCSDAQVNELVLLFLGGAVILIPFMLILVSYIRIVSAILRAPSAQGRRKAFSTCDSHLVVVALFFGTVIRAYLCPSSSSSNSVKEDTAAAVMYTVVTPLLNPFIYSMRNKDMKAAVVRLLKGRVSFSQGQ
Chain of OR1N2 W37R (as listed by the source, stated change not applied): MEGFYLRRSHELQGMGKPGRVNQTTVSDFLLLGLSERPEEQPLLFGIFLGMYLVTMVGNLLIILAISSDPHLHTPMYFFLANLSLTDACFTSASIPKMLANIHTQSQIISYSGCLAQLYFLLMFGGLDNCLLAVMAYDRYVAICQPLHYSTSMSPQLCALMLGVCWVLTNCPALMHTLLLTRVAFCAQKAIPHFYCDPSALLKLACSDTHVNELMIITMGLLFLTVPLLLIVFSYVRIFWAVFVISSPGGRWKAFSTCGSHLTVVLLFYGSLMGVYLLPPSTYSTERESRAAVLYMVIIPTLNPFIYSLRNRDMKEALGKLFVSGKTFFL
Chain of OR1S2 E17G (as listed by the source, stated change not applied): as the sequence (Q8NGQ3 whole entry) above, with E17G counted along it

Cc1c([N+](=O)[O-])c(C)c([N+](=O)[O-])c(C(C)(C)C)c1[N+](=O)[O-]
inactive: OR1N1 (Homo sapiens) | OR1N2 | OR1P1 (Homo sapiens) | OR1Q1 (Homo sapiens) | OR1S1 (Homo sapiens) | OR1S2 (Homo sapiens)

C=CCOC(=O)Cc1ccccc1
not listed: OR1P1 (Homo sapiens)
inactive: all other assays above

c1ccncc1
inactive: OR1N1 (Homo sapiens)

Reference: the M2OR odorant receptor database
